Our source for the MIC values is ChEMBL document CHEMBL4706607, “Anti-tubercular profile of new selenium-menadione conjugates against Mycobacterium tuberculosis H37Rv (ATCC 27294) strain and multidrug-resistant clinical isolates” (Eur J Med Chem, 2021).

Converted amounts (≈) assume the structure as drawn. Some results are limits rather than exact numbers.

For experiment [1], the system named is Mycobacterium tuberculosis. Kind of experiment: Antimycobacterial activity against multidrug resistance Mycobacterium tuberculosis CDCT-16 clinical isolates assessed as reduction in bacterial growth by resazurin reduction microplate assay. The format is functional. An outline of the steps: (§1)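 REMA in Middlebrook 7H9 broth with 10% ADC. Compounds dissolved at 1 mg/mL in DMSO and diluted to 50 μg/mL in broth containing 5% DMSO. Ten-point two-fold dilutions gave 25.0 to 0.05 μg/mL. Growth and sterility controls on each plate. MIC was the lowest concentration preventing the blue-to-pink change.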

The test system of experiment [2] is Mycobacterium tuberculosis. Kind of experiment: Antimycobacterial activity against multidrug resistance Mycobacterium tuberculosis CDCT-27 clinical isolates assessed as reduction in bacterial growth by resazurin reduction microplate assay. Type of experiment: functional. An outline of the steps:
as §1

For the compound `CC1=C(C[Se]C(=O)c2ccc(C)cc2)C(=O)c2ccccc2C1=O`, the MIC in experiment [1] and in experiment [2] was above 10 µM in each case.

For the compound `CC1=C(C[Se]C(=O)c2ccc(Cl)cc2)C(=O)c2ccccc2C1=O`, the MIC in experiment [1] and in experiment [2] was above 10 µM throughout.

In the case of `COc1ccc(C(=O)[Se]CC2=C(C)C(=O)c3ccccc3C2=O)cc1`, the MIC in experiment [1] and in experiment [2] was above 10 µM each time.

Take `CCCC(C)C(=O)[Se]CC1=C(C)C(=O)c2ccccc2C1=O` (stereo not given): the MIC in experiment [1] and in experiment [2] was above 10 µM throughout.

On to `CCCCC(=O)[Se]CC1=C(C)C(=O)c2ccccc2C1=O`, for which the MIC in experiment [1] and in experiment [2] was above 10 µM in each case.

Consider `CC1=C(C[Se]C(=O)c2ccccc2C)C(=O)c2ccccc2C1=O`, for which the MIC in experiment [1] and in experiment [2] was 3.1 µM (≈ 1.19 µg/mL) each time.

`CC1=C(C[Se]C(=O)c2ccccc2)C(=O)c2ccccc2C1=O`: the MIC in experiment [1] and in experiment [2] was 0.8 µM (≈ 0.295 µg/mL) each time.

Regarding `CCc1ccc(C(=O)[Se]CC2=C(C)C(=O)c3ccccc3C2=O)cc1`, the MIC in experiment [1] and in experiment [2] was above 10 µM each time.

Regarding `CC1=C(C[Se]C(=O)c2ccc(F)cc2)C(=O)c2ccccc2C1=O`, the values for the minimal inhibitory concentration (MIC) in experiment [1] and in experiment [2] were 0.8 µM (≈ 0.31 µg/mL) and 3.1 µM (≈ 1.2 µg/mL), respectively.

For the compound `NNC(=O)c1ccncc1` [ISONIAZID], the values for the MIC in experiment [1] and in experiment [2] were 100 µM (≈ 13.7 µg/mL) and 25 µM (≈ 3.43 µg/mL), respectively.
